# Bioassay records from PubChem BioAssay.
# Jurkat tox 60K: cytotoxicity toward Jurkat cells. AID 463. 56,000 compounds, 1.2% hits. Jurkat E6.1 viability, ATP luminescence, 48 h. inhibition, % at 4 µM;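 active = inhibition above the mean inhibition of all tested compounds plus 3 SD, cut at about 28% in these data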
# Calb biofilm kill: kills Candida albicans biofilms. C. albicans biofilm + clotrimazole, Alamar Blue. inhibition, % at 6 µM. 85,000 compounds, 0.14% hits;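 active = inhibition above 20%; inactive = inhibition below 20%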;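 also: preformed 24 hr biofilms exposed to compound for 48 hr; 0% = biofilm without compound and 100% = blank killed by clotrimazole plus chlorhexidine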
# TNAP act DEA: human TNAP activation, intermediate phosphate acceptor | AID 813 | P05186 | activation factor at 20 µM | purified TNAP, CDP-star luminescence, 100 mM DEA, 30 min; stronger effect = higher value; scale: 0 levamisole-inhibited, 1 vehicle-only enzyme | 64,000 tested, under 10 active;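 active = activation factor of at least 2 at 20 µM, relative to controls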
# Target sequence (P05186 whole entry, looked up): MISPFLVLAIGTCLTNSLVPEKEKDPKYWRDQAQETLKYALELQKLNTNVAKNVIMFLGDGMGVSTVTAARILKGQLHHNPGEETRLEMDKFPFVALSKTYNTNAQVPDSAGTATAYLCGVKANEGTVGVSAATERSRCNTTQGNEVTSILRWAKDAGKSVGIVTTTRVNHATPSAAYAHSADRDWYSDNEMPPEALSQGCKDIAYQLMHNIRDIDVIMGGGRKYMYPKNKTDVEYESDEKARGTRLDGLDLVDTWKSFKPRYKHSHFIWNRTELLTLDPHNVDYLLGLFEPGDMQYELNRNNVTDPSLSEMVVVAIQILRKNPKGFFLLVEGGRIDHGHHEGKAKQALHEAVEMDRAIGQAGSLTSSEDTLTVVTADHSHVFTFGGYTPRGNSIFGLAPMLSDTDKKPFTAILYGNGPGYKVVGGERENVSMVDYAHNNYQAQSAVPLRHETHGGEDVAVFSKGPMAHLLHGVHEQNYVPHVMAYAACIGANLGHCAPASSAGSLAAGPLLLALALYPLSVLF
# HEK293 NFkB inh: inhibitors of the PMA/ionomycin-induced NF-kB reporter in HEK293 cells; HEK-293 NF-kB luciferase reporter, luminescence; inhibition, % at 3 µM; 62,000 compounds, 0.21% hits; AID 465;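 active = inhibition above the mean of all tested compounds plus 3 SD, cut at about 40% in these data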;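 also: 0% = stimulated DMSO wells and 100% = 10 µM reference inhibitor 5653914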
#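 System: NF-kB luciferase reporter HEK-293 cells | Replication: Single test | Control set: DMSO vs reference inhibitor | Evaluation: % inhibition | Schedule: 1 h pretreatment, 16 h stimulation, 37 °C | Probe or stimulus: PMA with ionomycin | Compound dosing: One dose, 3 µM | Detection: Luciferase luminescence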
# MMP13 inh: blocks human MMP13 activity; AID 570; 65,000 compounds, 0.07% hits; MMP-13 fTHP FRET cleavage, Mca fluorescence; P45452; inhibition, % at 4 µM;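 active = inhibition above the mean of compound-free control plate wells plus 3 SD, cut at about 14% in these data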;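 also: 0% = DMSO wells and 100% = wells with reference MMP-13 inhibitor after basal subtraction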
# Active calls of the source: *; . = no result shown. This excerpt belongs to a sample that is enriched for hits.
SMILES,Jurkat tox 60K,Calb biofilm kill,TNAP act DEA,HEK293 NFkB inh,MMP13 inh
CSc1nnc2c3ccccc3n(Cc3ccccc3)c2n1,9,-3,0.8,11,-2
CCOC(=O)c1[nH]c2c(c1C)C(=O)CC(c1ccc(OCC)c(OC)c1)C2 (centres undefined),.,2,1,16,1
CS(=O)(=O)N1CCc2cc(C(=O)OCC(=O)c3ccccc3)ccc21,.,6,0.9,0,15*
CCN(CC)c1ccc(NC(=O)c2cc(OC)cc(OC)c2)c(C)c1,94*,5,1,27,3
CCOc1ccc2nc(NC(=O)C3CCCN(S(=O)(=O)c4c(C)noc4C)C3)sc2c1 (centres undefined),7,.,0.8,14,6
Cc1ccc2[nH]c3c(c2c1)CCCC3C(N)=O (centres undefined),.,10,0.9,.,1
CCN(CC)c1ccc(-c2nn3c(-c4ccccc4OC)nnc3s2)cc1,99*,5,1.1,58*,-171
Cc1nn(-c2ccccc2)c(Cl)c1C1C(C#N)=C(N)Oc2c1c(C)nn2-c1ccccc1 (centres undefined),.,8,.,.,.
Cc1ccc(NC(=O)Cn2c(=O)oc3cc(S(=O)(=O)N4CCC(C)CC4)ccc32)cc1C,.,5,.,.,.
CCN(CC)S(=O)(=O)c1ccc(C(=O)NCc2ccc(C)cc2)cc1,.,2,.,.,.
CCOc1ccc(C(=O)c2ccc(OCC)c(N)c2)cc1N,12,3,0.9,6,0
c1ccc2c(c1)[nH]c1c(N3CCSCC3)ncnc12,.,7,0.9,.,-54
Cc1ccc(C(=O)NCc2ccco2)cc1Br,.,3,.,.,.
COc1ccc(NC(=O)CSc2nc3ccccc3c(=O)n2CCCN2CCCCC2)c(OC)c1,.,12,.,.,.
COc1cccc2sc(Nc3nnc(-c4ccc(F)cc4)o3)nc12,.,5,.,.,.
Cc1cccc(Cn2c(NCC(C)O)nc3c2c(=O)n(C)c(=O)n3C)c1 (centres undefined),39*,1,0.9,12,1
CCc1nnc(NC(=O)CSc2nnc(-c3ccccc3O)n2-c2ccc(C)cc2C)s1,80*,9,1,16,1
COc1ccc(-c2nnc3sc(-c4c(OC)cccc4OC)nn23)cc1,.,.,0.8,.,-1
Cc1ccccc1COc1ccc(/C(O)=C2/C(=O)C(=O)N(CCCn3ccnc3)C2c2ccco2)cc1 (centres undefined),.,3,0.9,.,-6
Cc1cc(C=O)c2c(c1)C=CC1(Oc3ccccc3C(=O)N1C)O2 (centres undefined),.,7,.,.,.
CCN1CCCC1CNC(=O)c1nn(-c2ccc(C)cc2)c(=O)c2c1c1ccccc1n2C (centres undefined),-1,4,1,10,-4
O=C(Nc1nc(-c2ccccc2)cs1)C1CCCCN1S(=O)(=O)c1ccccc1 (centres undefined),12,4,0.8,15,-10
CC1(C)COCN1S(=O)(=O)c1ccc(C(=O)Nc2nnc(-c3ccc(Cl)s3)o2)cc1,17,.,0.8,39,-3
Cc1ccc(N=C2C(=S)N(c3ccc(C)cc3)C(=N)N2/N=C/c2ccc(Cl)cc2)cc1,.,1,.,.,.
O=C1CC(c2cccs2)Cc2nc(NCC3CCCO3)ncc21 (centres undefined),0,6,0.9,11,5
SMILES,Jurkat tox 60K,Calb biofilm kill,TNAP act DEA,HEK293 NFkB inh,MMP13 inh
COc1cccc(NC(=O)CSc2nnc(-c3cc(C)n(-c4ccccc4)c3C)o2)c1,3,3,0.9,41*,-3
Cc1ccc2c(CC(=O)NCc3ccco3)coc2c1C,69*,3,0.9,14,-2
O=C(O)C1CC=CCC1C(=O)Nc1ccc(S(=O)(=O)N2CCCc3ccccc32)cc1 (centres undefined),35*,10,0.9,-55,5
COC(=O)C1=C(CN2CCCc3ccccc32)NC(=O)NC1c1ccc(F)cc1 (centres undefined),0,9,0.9,70*,-12
Cc1cc(C)c(S(=O)(=O)n2nc(C)c(Br)c2C)c(C)c1,-1,.,0.9,6,6
CCCN(CCC)S(=O)(=O)c1ccc(C(=O)Nc2nnc(-c3cc(OC)cc(OC)c3)o2)cc1,6,7,1,8,2
Clc1ccc(-n2ncc3c(NCc4ccco4)ncnc32)cc1,.,3,0.9,.,-10
COC(=O)c1ccc(NC(=O)c2ccc(N(C)S(C)(=O)=O)cc2)cc1,31*,-1,0.9,26,0
Cc1[nH]n2c(=O)cc(C(C)C)nc2c1-c1ccccc1,-11,5,0.9,-4,-8
CC(C)Cn1c(N)c(C(=O)COC(=O)c2ccc3c(c2)OCCO3)c(=O)n(C)c1=O,3,6,0.9,24,1
N#Cc1nc(-c2cccc(Cl)c2)oc1NCc1cccnc1,.,0,.,.,.
COc1ccc(CSc2nc(C)cc(=O)[nH]2)cc1,0,5,0.9,3,25*
CCN(c1ccccc1)S(=O)(=O)c1ccc(Oc2ccc(-n3ccnc3)cc2)nc1,13,-6,1,98*,-33
COc1cccc(OC)c1-c1nn2c(-c3cc(-c4ccccc4)n[nH]3)nnc2s1,66*,.,1.1,12,-3
CC(=O)Oc1ccc(N2C(=O)C3C4C=CC(CO)(O4)C3C2=O)cc1 (centres undefined),.,6,.,.,.
CCOC(=O)Cn1c(CN(Cc2ccccc2)Cc2ccccc2)nc2c1c(=O)n(C)c(=O)n2C,2,-3,0.9,6,-2
COc1ccc(NC(=O)c2cnc(C)cn2)c2ncccc12,62*,3,0.9,2,-4
Cc1cccc2cc(C#N)c(SCC(=O)N3CCC(C)CC3)nc12,0,6,0.9,10,-1
CCOC(=O)c1[nH]c2c(c1C)C(=O)CC(c1ccc(F)cc1)C2 (centres undefined),95*,4,0.9,40,4
CCCN1CCN(c2ncnc3c2nnn3Cc2ccccc2)CC1,63*,7,0.9,7,0
Cc1cccc2cc(C#N)c(SCC(=O)N3CC(=O)Nc4ccccc43)nc12,99*,.,0.9,30,-3
COc1ccc(-c2cn3c(C)c(C(=O)Nc4cc(NC(C)=O)ccc4OC)sc3n2)cc1,48*,4,0.9,24,-20
COc1ccccc1-c1nn2c(-c3ccccc3Cl)nnc2s1,5,7,0.9,18,4
COc1ccc(Cl)cc1S(=O)(=O)n1cnc2ccccc21,53*,3,0.8,15,-4
CC(C)CO/C(=N/S(=O)(=O)c1ccccc1)c1ccccc1,.,73*,.,.,.
SMILES,Jurkat tox 60K,Calb biofilm kill,TNAP act DEA,HEK293 NFkB inh,MMP13 inh
Cc1cccc(Nc2nc(NCc3ccco3)nc(N3CCOCC3)n2)c1,8,.,0.9,8,3
COc1ccc2nc(NC(=S)N(C)C)sc2c1,.,0,.,.,.
CCN(CC)C(=O)C1CCCc2c1[nH]c1ccc(Cl)cc21 (centres undefined),40*,1,0.8,24,2
O=C(CSc1nc2ccccc2o1)Nc1ccc(N2CCOCC2)c(Cl)c1,3,6,1,-9,4
CC1(C)CC(=O)C=C(NCCc2ccc(S(N)(=O)=O)cc2)C1,-5,4,0.9,14,-1
CCn1c(NC(=O)c2cccc(Cn3cc(Cl)cn3)c2)nc2ccccc21,75*,0,0.8,4,4
CN(C)c1ccc(C(=O)c2ccc(N(C)C)c(N)c2)cc1N,60*,3,0.9,11,4
